# Source: ChEMBL document CHEMBL1140233, “Synthesis and preliminary biological evaluation of novel pyrazolo[1,5-a]pyrazin-4(5H)-one derivatives as potential agents against A549 lung cancer cells” (Bioorg Med Chem, 2008)
# Active and inactive are the calls of the source. No cut-off for these calls is given here.
# Tests used:
# A549 [1] = test: Growth inhibition of human A549 cells after 48 hrs by MTT assay; format: functional, cell-based; settings: A549, 48 h
# Procedure, shortened: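 A549 cells kept in RPMI 1640 with 10% (v/v) bovine calf serum and 80 U/ml gentamicin at 37 °C, 5% CO2, and seeded in 96-well plates at 6250/cm². They were exposed to compound at 8, 16, 32 and 64 µM for 12, 24 or 48 h. Viability was read by MTT absorbance at 570 nm and expressed as percent of untreated control (n = 3).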
# A549 [2] = test: Induction of necrosis in human A549 cells at 64 uM after 48 hrs by LDH assay; format: functional, cell-based
# Procedure, shortened: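 A549 cells cultured in RPMI 1640 with 10% bovine calf serum were exposed to compound at 64 µM for 48 h. LDH released into the culture medium was measured by absorbance at 340 nm on a UV–vis spectrometer and compared with untreated control cells.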
# A549 [3] = test: Viability of human A549 cells at 64 uM after 48 hrs by MTT assay relative to control; settings: A549, 48 h
# A549 [4] = test: Induction of autophagy in human A549 cells assessed as volume of cellular acidic compartment at 32 uM by acridine orange staining; format: functional, cell-based
# Procedure, shortened: (§1)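 A549 cells in RPMI 1640 with 10% bovine calf serum were treated with compound at 16 or 32 µM for 24 or 48 h. They were then stained with acridine orange for 1 min at room temperature and imaged by fluorescence microscopy. Nuclear DNA fragmentation, chromatin condensation and the volume of the acidic compartment were scored by eye (n = 4).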
# A549 [5] = test: Viability of human A549 cells at 32 uM after 24 hrs by MTT assay relative to control; settings: A549, 24 h
# A549 [6] = test: Viability of human A549 cells at 32 uM after 48 hrs by MTT assay relative to control; settings: A549, 48 h
# A549 [7] = test: Induction of apoptosis in human A549 cells assessed as DNA fragmentation at 16 uM after 24 hrs by acridine orange staining; format: functional, cell-based; procedure, shortened: as §1
# A549 [8] = test: Induction of apoptosis in human A549 cells assessed as DNA fragmentation at 32 uM after 24 hrs by acridine orange staining; format: functional, cell-based; procedure, shortened: as §1
# A549 [9] = test: Induction of apoptosis in human A549 cells assessed as DNA fragmentation at 32 uM after 48 hrs by acridine orange staining; format: functional, cell-based; procedure, shortened: as §1
# A549 [10] = test: Induction of apoptosis in human A549 cells assessed as DNA fragmentation at 16 uM after 48 hrs by acridine orange staining; format: functional, cell-based; procedure, shortened: as §1
# A549 [11] = test: Viability of human A549 cells at 32 uM after 12 hrs by MTT assay relative to control; settings: A549, 12 h
smiles,measurement,setting,value
CCCCN1CCn2nc(-c3ccc(OC)cc3)cc2C1=O,IC50,A549 [1],62.5 µM
CC(C)N1CCn2nc(-c3ccccc3)cc2C1=O,IC50,A549 [1],> 64 µM
COc1ccc(-c2cc3n(n2)CCN(Cc2ccc(C(C)(C)C)cc2)C3=O)cc1,Activity,A549 [2],inactive
same,IC50,A549 [1],50.2 µM
CCCCN1CCn2nc(-c3ccccc3)cc2C1=O,IC50,A549 [1],> 64 µM
CC(C)(C)c1ccc(CN2CCn3nc(-c4ccccc4)cc3C2=O)cc1,IC50,A549 [1],> 64 µM
COc1ccc(-c2cc3n(n2)CCN(Cc2ccc(Cl)nc2)C3=O)cc1,IC50,A549 [1],> 64 µM
CCCCN1CCn2nc(-c3ccc(Cl)cc3)cc2C1=O,Activity,A549 [2],inactive
same,IC50,A549 [1],29.8 µM
CC(C)(C)c1ccc(CN2CCn3nc(-c4ccc(Cl)cc4)cc3C2=O)cc1,IC50,A549 [1],> 64 µM
O=C1c2cc(-c3ccccc3)nn2CCN1Cc1ccc(Cl)nc1,IC50,A549 [1],> 64 µM
O=C1c2cc(-c3ccc(Cl)cc3)nn2CCN1Cc1ccccc1,viability at 64 µM,A549 [3],26.5%
same,Activity,A549 [4],Active
same,viability at 32 µM,A549 [5],73.6%
same,viability at 32 µM,A549 [6],39.2%
same,Activity,A549 [2],inactive
same,Activity,A549 [7],inactive
same,Activity,A549 [8],inactive
same,Activity,A549 [9],inactive
same,IC50,A549 [1],22.3 µM
same,Activity,A549 [10],inactive
same,viability at 32 µM,A549 [11],78.7%
COc1ccc(CCN2CCn3nc(-c4ccccc4)cc3C2=O)cc1OC,Activity,A549 [2],inactive
same,IC50,A549 [1],31.5 µM
O=C1c2cc(-c3ccc(Cl)cc3)nn2CCN1Cc1ccc(Cl)nc1,Activity,A549 [2],inactive
same,IC50,A549 [1],39.5 µM
O=C1c2cc(-c3ccccc3)nn2CCN1Cc1ccccc1,IC50,A549 [1],> 64 µM
CC(C)N1CCn2nc(-c3ccc(Cl)cc3)cc2C1=O,viability at 64 µM,A549 [3],34.6%
same,viability at 32 µM,A549 [5],75.7%
same,viability at 32 µM,A549 [6],50%
same,Activity,A549 [2],inactive
same,IC50,A549 [1],31 µM
same,viability at 32 µM,A549 [11],81.4%
COc1ccc(-c2cc3n(n2)CCN(Cc2ccccc2)C3=O)cc1,IC50,A549 [1],> 64 µM
COc1ccc(-c2cc3n(n2)CCN(C(C)C)C3=O)cc1,IC50,A549 [1],> 64 µM
COc1ccc(-c2cc3n(n2)CCN(CCc2ccc(OC)c(OC)c2)C3=O)cc1,IC50,A549 [1],> 64 µM
COc1ccc(CCN2CCn3nc(-c4ccc(Cl)cc4)cc3C2=O)cc1OC,IC50,A549 [1],> 64 µM
